Results published in ChEMBL document CHEMBL1154794, “Asterolaurins A-F, xenicane diterpenoids from the Taiwanese soft coral Asterospicularia laurae” (J Nat Prod, 2009).

How the values were obtained:
[1] = Antiinflammatory activity in human neutrophils assessed as inhibition of fMLP/cytochalasin B-induced elastase release at 10 ug/ml after 5 mins; type: functional; details: Neutrophil
Outline: (§1)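 Neutrophils (6 × 10^5/mL) given MeO-Suc-Ala-Ala-Pro-Val-p-nitroanilide (100 µM) as substrate, equilibrated 2 min at 37 °C, then exposed to compound for 5 min. Stimulated with FMLP (100 nM)/CB (0.5 µg/mL). Absorbance at 405 nm followed continuously. Initial rate of elastase release expressed as percentage of the FMLP/CB-activated DMSO control. Genistein served as positive control.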

[2] = Antiinflammatory activity in human neutrophils assessed as inhibition of fMLP/cytochalasin B-induced superoxide anion generation at 10 ug/ml after 5 mins by spectrophotometry; type: functional; details: Neutrophil
Outline: (§2)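 Neutrophils isolated by dextran sedimentation and Ficoll centrifugation. Cells supplemented with ferricytochrome c (0.5 mg/mL) and Ca2+ (1 mM), equilibrated 2 min at 37 °C, then given compound for 5 min. CB (1 µg/mL) added 3 min before FMLP (100 nM) activation for 10 min. Superoxide dismutase-inhibitable ferricytochrome c reduction followed continuously at 550 nm with stirring.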

[3] = test system: HepG2; experiment: Cytotoxicity against human HepG2 cells by MTT assay; type: functional, cell-based
Outline: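 Human liver carcinoma HepG2 cells, viability read by MTT assay. Camptothecin served as positive control.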

[4] = Antiinflammatory activity in human neutrophils assessed as inhibition of fMLP/cytochalasin B-induced elastase release after 5 mins; type: functional, cell-based; details: Neutrophil; outline: as §1
[5] = Antiinflammatory activity in human neutrophils assessed as inhibition of fMLP/cytochalasin B-induced superoxide anion generation after 5 mins by spectrophotometry; type: functional, cell-based; details: Neutrophil; outline: as §2

| SMILES | inhibition at 10 µg/mL [1] [%] | inhibition at 10 µg/mL [2] [%] | IC50 [3] [µM] | IC50 [4] [µM] | IC50 [5] [µM] |
| --- | --- | --- | --- | --- | --- |
| O=c1c(-c2ccc(O)cc2)coc2cc(O)cc(O)c12 [GENISTEIN] | 52 | 65 |  |  |  |
| C=C1C[C@@H](OC(C)=O)/C=C(\C)CC[C@@H]2/C(=C\[C@H](O)C=C(C)C)C(=O)OC[C@@H]12 | 13 | 9 | > 40 |  |  |
| C=C1C[C@@H](O)[C@@H](O)/C(C)=C\C[C@@H]2C([C@@H](OC(C)=O)[C@H](C=C(C)C)OC(C)=O)=CO[C@H](OC(C)=O)[C@@H]12 [ASTEROLAURIN B] | 30 | 31 | > 40 |  |  |
| C=C1C[C@@H](O)[C@@H]2O[C@@]2(C)CC[C@@H]2C([C@@H](OC(C)=O)[C@H](C=C(C)C)OC(C)=O)=CO[C@H](OC(C)=O)[C@@H]12 [ASTEROLAURIN A] |  |  | 8.9 | 40 |  |
| C=C1C[C@@H](OC(C)=O)/C=C(\COC(C)=O)CC[C@@H]2/C(=C\[C@H](O)C=C(C)C)C(=O)OC[C@@H]12 [ASTEROLAURIN E] | 36 | 24 | > 40 |  |  |
| C=C1C[C@@H](O)[C@@H](O)C(=C)CC[C@@H]2C([C@@H](OC(C)=O)[C@H](C=C(C)C)OC(C)=O)=CO[C@H](OC(C)=O)[C@@H]12 [ASTEROLAURIN C] | 39 | 22 | > 40 |  |  |
| C=C1C[C@@H](OC(C)=O)/C=C(\C)CC[C@@H]2/C(=C\C=C\C(C)(C)O)CO[C@H](O)[C@@H]12 [ASTEROLAURIN D] | 68 | 56 | > 40 | 18.7 | 23.6 |
